Test [1] deals with L1210. Put plainly: Compound was evaluated for its cytotoxicity against the L1210 murine leukemia cell culture. In kind it is functional. The note with it: Mus musculus, read-out: ID50 (the source's name).
In test [2] the test system is Mus musculus. Put plainly: In vivo antitumor activity was evaluated against L1210 leukemia implanted mice by measuring percent increase in life span after intraperitoneal administration of compound at 1 mg/kg. It counts as functional. The gist of the method:
(§1)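 Male B6D2F1J mice, five per group, were implanted ip with 10^5 L1210 cells on day 0. Treatment began on day 1. Drug was given ip in sterile water, twice daily on days 1-4 and 7-10, and as a single double-dose injection on days 5 and 6. Survival was recorded in days (range, and median treated/control), with % ILS derived from it. Body-weight change at 7 days was also recorded.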

Test [3] deals with Mus musculus. Put plainly: In vivo antitumor activity was evaluated against L1210 leukemia implanted mice by measuring percent increase in life span after intraperitoneal administration of compound at 0.5 mg/kg. It counts as functional. The gist of the method:
as §1

For test [4], the system named is Mus musculus. Put plainly: In vivo antitumor activity was evaluated against L1210 leukemia implanted mice by measuring percent increase in life span after intraperitoneal administration of compound at 0.75 mg/kg. In kind it is functional. The gist of the method:
as §1

Test [5] relates to Mus musculus. Put plainly: In vivo antitumor activity was evaluated against L1210 leukemia implanted mice by measuring T/C median after intraperitoneal administration of compound at 1 mg/kg; T/C median=21/9. In kind it is functional. The gist of the method: as §1
The subject of test [6] is Mus musculus. Put plainly: In vivo antitumor activity was evaluated against L1210 leukemia implanted mice by measuring number of survival days after intraperitoneal administration of compound at 1 mg/kg; at a range of 3-22. It counts as functional. In a few lines: as §1
Test [7] deals with Mus musculus. Put plainly: In vivo antitumor activity was evaluated against L1210 leukemia implanted mice by measuring T/C median after intraperitoneal administration of compound at 0.5 mg/kg; T/C median=16/9. In kind it is functional. The gist of the method: as §1
Test [8] relates to Mus musculus. Put plainly: In vivo antitumor activity was evaluated against L1210 leukemia implanted mice by measuring 7-day weight change after intraperitoneal administration of compound at 0.5 mg/kg. It counts as functional. In a few lines:
(§2)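 Groups of five male B6D2F1J mice were inoculated ip with 10^5 L1210 cells on day 0. Starting day 1, drug in sterile water was given ip bid on days 1-4 and 7-10, with a single double-dose injection on days 5 and 6. Percent body-weight change was recorded at day 7, along with survival range, median T/C and ILS.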

The test system of test [9] is Mus musculus. Put plainly: In vivo antitumor activity was evaluated against L1210 leukemia implanted mice by measuring 7-day weight change after intraperitoneal administration of compound at 0.75 mg/kg. In kind it is functional. The gist of the method:
as §2

The subject of test [10] is Mus musculus. Put plainly: In vivo antitumor activity was evaluated against L1210 leukemia implanted mice by measuring number of survival days after intraperitoneal administration of compound at 0.5 mg/kg; at a range of 15-18. It counts as functional. The gist of the method: as §1
For test [11], the system named is Mus musculus. Put plainly: In vivo antitumor activity was evaluated against L1210 leukemia implanted mice by measuring number of survival days after intraperitoneal administration of compound at 0.75 mg/kg; at a range of 16-21. It counts as functional. In a few lines: as §1
Test [12] relates to Mus musculus. Put plainly: In vivo antitumor activity was evaluated against L1210 leukemia implanted mice by measuring 7-day weight change after intraperitoneal administration of compound at 1 mg/kg. It counts as functional. The gist of the method:
as §2

The test system of test [13] is Mus musculus. Put plainly: In vivo antitumor activity was evaluated against L1210 leukemia implanted mice by measuring T/C median after intraperitoneal administration of compound at 0.75 mg/kg; T/C median=18/9. In kind it is functional. In a few lines: as §1
Test [14] has as its system Mus musculus. Put plainly: In vivo antitumor activity was evaluated against L1210 leukemia implanted mice by measuring percent increase in life span after intraperitoneal administration of compound at 2 mg/kg. In kind it is functional. In a few lines:
as §1

For test [15], the system named is Mus musculus. Put plainly: In vivo antitumor activity was evaluated against L1210 leukemia implanted mice by measuring 7-day weight change after intraperitoneal administration of compound at 2 mg/kg. In kind it is functional. In a few lines: as §2
The subject of test [16] is Mus musculus. Put plainly: In vivo antitumor activity was evaluated against L1210 leukemia implanted mice by measuring T/C median after intraperitoneal administration of compound at 1 mg/kg; T/C median=16/8. In kind it is functional. In a few lines: as §1
Test [17] relates to Mus musculus. Put plainly: In vivo antitumor activity was evaluated against L1210 leukemia implanted mice by measuring T/C median after intraperitoneal administration of compound at 2 mg/kg; T/C median=19/8. It counts as functional. The gist of the method:
as §1

The subject of test [18] is Mus musculus. Put plainly: In vivo antitumor activity was evaluated against L1210 leukemia implanted mice by measuring number of survival days after intraperitoneal administration of compound at 2 mg/kg; at a range of 16-20. It counts as functional. The gist of the method:
as §1

The subject of test [19] is Mus musculus. Put plainly: In vivo antitumor activity was evaluated against L1210 leukemia implanted mice by measuring T/C median after intraperitoneal administration of compound at 0.5 mg/kg; T/C median=15/8. It counts as functional. In a few lines:
as §1

The test system of test [20] is Mus musculus. Put plainly: In vivo antitumor activity was evaluated against L1210 leukemia implanted mice by measuring number of survival days after intraperitoneal administration of compound at 0.5 mg/kg; at a range of 13-16. In kind it is functional. In a few lines: as §1
Test [21] deals with Mus musculus. Put plainly: In vivo antitumor activity was evaluated against L1210 leukemia implanted mice by measuring number of survival days after intraperitoneal administration of compound at 1 mg/kg; at a range of 13-17. In kind it is functional. The gist of the method: as §1
In test [22] the target is T1, Dihydrofolate reductase (Mus musculus) (UniProt P00375).
T1 sequence (whole entry): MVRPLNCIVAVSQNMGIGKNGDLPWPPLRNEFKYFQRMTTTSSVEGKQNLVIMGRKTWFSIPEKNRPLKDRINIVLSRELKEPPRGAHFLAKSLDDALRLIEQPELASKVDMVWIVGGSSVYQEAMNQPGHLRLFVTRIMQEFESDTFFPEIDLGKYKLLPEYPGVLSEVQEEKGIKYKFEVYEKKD

For test [23], the system named is Mus musculus. Put plainly: In vivo antitumor activity was evaluated against L1210 leukemia implanted mice by measuring percent increase in life span after intraperitoneal administration of compound at 16 mg/kg. It counts as functional. The note with it: 16 mg/kg. In a few lines: as §1
For test [24], the system named is Mus musculus. Put plainly: In vivo antitumor activity was evaluated against L1210 leukemia implanted mice by measuring T/C median after intraperitoneal administration of compound at 32 mg/kg; 22/9. It counts as functional. In a few lines: (§3)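 Male B6D2F1J mice, five per group, were inoculated ip with 10^5 L1210 cells on day 0. Treatment began on day 1, given ip in sterile water twice daily on days 1-4 and 7-10, with a single double-dose injection on each of days 5 and 6. Read-outs were percent body weight change over 7 days, survival range in days, treated/control median survival, and percent increase in life span.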

The test system of test [25] is Mus musculus. Put plainly: In vivo antitumor activity was evaluated against L1210 leukemia implanted mice by measuring number of survival days after intraperitoneal administration of compound at 32 mg/kg; range 21-24. In kind it is functional. In a few lines: as §3
The subject of test [26] is Mus musculus. Put plainly: In vivo antitumor activity was evaluated against L1210 leukemia implanted mice by measuring T/C median after intraperitoneal administration of compound at 16 mg/kg; 21/9. It counts as functional. In a few lines:
as §3

The subject of test [27] is Mus musculus. Put plainly: In vivo antitumor activity was evaluated against L1210 leukemia implanted mice by measuring 7-day weight change after intraperitoneal administration of compound at 32 mg/kg. In kind it is functional. The gist of the method:
as §2

Test [28] relates to Mus musculus. Put plainly: In vivo antitumor activity was evaluated against L1210 leukemia implanted mice by measuring number of survival days after intraperitoneal administration of compound at 16 mg/kg; range 19-21. In kind it is functional. The gist of the method:
as §3

Test [29] concerns Mus musculus. Put plainly: In vivo antitumor activity was evaluated against L1210 leukemia implanted mice by measuring 7-day weight change after intraperitoneal administration of compound at 16 mg/kg. It counts as functional. The gist of the method:
as §2

Values joined by “and” are separate entries in the source; they are usually repeats but may differ in a detail not shown here. Equal entries are not always repeated.

As for `CN(Cc1cnc2nc(N)nc(N)c2n1)c1ccc(C(=O)N[C@@H](CCC(=O)O)C(=O)O)cc1` [METHOTREXATE], the IC50 in test [1] was found to be 12 nM. The Activity in test [2] worked out at 133%; in [3] it was 78%; in test [4], 100%. For the same compound, the Survival days in [5] was 21; in test [6] it was 3; in test [7], 16; in test [10], 15; in test [11] it was 16; in [13], 18. For the same compound, the Weight change was -1% in [8], -5% in test [9] and -8% in test [12].

For the compound `Nc1nc(N)c2nc(CNc3ccc(C(=O)NC(CCS(=O)(=O)O)C(=O)O)cc3)cnc2n1` (stereo unspecified), the IC50 in test [1] was 31 nM. Further, the Activity in [2] is 100%; in test [14], 138%; in test [15] it was -8%; in test [3], 88%; in test [12], -8%. For the same compound, the Survival days in test [16] is given as 16; in test [17] it was 19; in test [18], 16; in [19], 15; in [20], 13; in test [21], 13. Moreover, the Weight change in [8] was -1%. In test [22], this compound displayed an ID50 of 63 nM.

Regarding `CN(Cc1cnc2nc(N)nc(N)c2n1)c1ccc(C(=O)NC(CCS(=O)(=O)O)C(=O)O)cc1` (stereo unspecified), the IC50 in test [1] is 180 nM. Besides, the Activity in [23] is 155% and 144%. The Survival days in test [24] came to 22; in [25] it was 21; in [26], 21; in [28], 19. The Weight change in test [27] is listed as -12%; in test [29] it was -9%. The ID50 in test [22] is 41 nM.

(Values after ChEMBL document CHEMBL1122647 (J Med Chem, 1984).)
